In brackets after ≈: the same amount, converted by molar mass. Activity calls are given as the source filed them. The calls are words filed in the database; no cut-off is given here.
Experiments:
[1] = test system: Escherichia coli; test: Antibacterial activity against Escherichia coli transformed with plasmid carrying MG1655 deltaBC/pXYM by p-iodonitrotetrazolium chloride colorimetric assay; type: functional
In short: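 Two-fold broth microdilution in Mueller-Hinton broth, read by p-iodonitrotetrazolium chloride colorimetric assay. MIC is the lowest concentration giving no visible growth. MG1655 ΔacrB ΔtolC strains carrying pABM or pXYM were always cultured with 100 μg/mL ampicillin and 1 mM IPTG. Medium, inoculum and 1% DMSO (final) served as negative control.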

[2] = test system: Escherichia coli; test: Potentiation of chloramphenicol-induced antibacterial activity Escherichia coli AG102 overexpressing AcrAB-TolC assessed as chloramphenicol MIC by p-iodonitrotetrazolium chloride colorimetric assay; type: functional
In short: (§1)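 Checkerboard microdilution in Mueller-Hinton broth: two-fold dilutions of antibiotic crossed with dilutions of test compound above, at and below their MICs. Growth was read by INT colorimetric assay, with MIC as the lowest concentration showing no visible growth. FICs and FIC index were derived from these MICs. ΔBC/pABM and ΔBC/pXYM strains were grown with 100 μg/mL ampicillin and 1 mM IPTG.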

[3] = test system: Escherichia coli; test: Potentiation of chloramphenicol-induced antibacterial activity Escherichia coli transformed with plasmid carrying MG1655 deltaBC/pABM assessed as chloramphenicol MIC by p-iodonitrotetrazolium chloride colorimetric assay; type: functional; in short: as §1
[4] = (§2) Inhibition of AcrAB-TolC pump in Escherichia coli AG100 assessed as increase in intracellular H33342 fluorescence after 60 mins by efflux inhibition assay; type: cell-based; conditions: AG100, 1 h
In short: (§3)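 AG100 (wild-type K-12) or AG100A (ΔacrAB) cells were grown in Luria broth at 37 °C and 200 rpm to OD600 1.0, PBS-washed and diluted to OD600 0.3. Cells took up 2.5 μM Hoechst 33342 with 22 mM glucose at 37 °C for about 30 min, then compound (0.06–64 μg/mL) or PAβN (15.6 μg/mL) was added. Fluorescence (Ex 350/Em 460 nm) was followed for 60 min and corrected for background. The last four time points were compared to dye-only control by ANOVA with Dunnett's test, run in duplicate.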

[5] = test system: Escherichia coli; test: as §2; type: cell-based; in short: as §3
[6] = test system: Escherichia coli; test: Potentiation of ciprofloxacin-induced antibacterial activity Escherichia coli transformed with plasmid carrying MG1655 deltaBC/pABM assessed as ciprofloxacin MIC by p-iodonitrotetrazolium chloride colorimetric assay; type: functional; in short: as §1
[7] = test system: Escherichia coli; test: Potentiation of erythromycin-induced antibacterial activity Escherichia coli AG102 overexpressing AcrAB-TolC assessed as erythromycin MIC by p-iodonitrotetrazolium chloride colorimetric assay; type: functional; in short: as §1
[8] = test system: Escherichia coli; test: Potentiation of kanamycin-induced antibacterial activity Escherichia coli transformed with plasmid carrying MG1655 deltaBC/pXYM assessed as kanamycin MIC by p-iodonitrotetrazolium chloride colorimetric assay; type: functional; in short: as §1
[9] = test system: Escherichia coli; test: Potentiation of oxacillin-induced antibacterial activity Escherichia coli transformed with plasmid carrying MG1655 deltaBC/pABM assessed as oxacillin MIC by p-iodonitrotetrazolium chloride colorimetric assay; type: functional, organism-based; in short: as §1
[10] = test system: Escherichia coli; test: Potentiation of piperacillin-induced antibacterial activity Escherichia coli transformed with plasmid carrying MG1655 deltaBC/pABM assessed as piperacillin MIC by p-iodonitrotetrazolium chloride colorimetric assay; type: functional, organism-based; in short: as §1
[11] = test system: Escherichia coli; test: Potentiation of tetracycline-induced antibacterial activity Escherichia coli AG102 overexpressing AcrAB-TolC assessed as tetracycline MIC by p-iodonitrotetrazolium chloride colorimetric assay; type: functional; in short: as §1
[12] = test system: Escherichia coli; test: Potentiation of tetracycline-induced antibacterial activity Escherichia coli transformed with plasmid carrying MG1655 deltaBC/pABM assessed as tetracycline MIC by p-iodonitrotetrazolium chloride colorimetric assay; type: functional; in short: as §1
[13] = test system: Escherichia coli; test: Potentiation of ciprofloxacin-induced antibacterial activity Escherichia coli AG102 overexpressing AcrAB-TolC by p-iodonitrotetrazolium chloride colorimetric assay; type: functional
[14] = test system: Escherichia coli; test: Potentiation of erythromycin-induced antibacterial activity Escherichia coli AG102 overexpressing AcrAB-TolC by p-iodonitrotetrazolium chloride colorimetric assay; type: functional
[15] = test system: Escherichia coli; test: Potentiation of kanamycin-induced antibacterial activity Escherichia coli AG102 overexpressing AcrAB-TolC by p-iodonitrotetrazolium chloride colorimetric assay; type: functional
[16] = test system: Escherichia coli; test: Potentiation of kanamycin-induced antibacterial activity Escherichia coli transformed with plasmid carrying MG1655 deltaBC/pABM by p-iodonitrotetrazolium chloride colorimetric assay; type: functional
[17] = test system: Escherichia coli; test: Potentiation of oxacillin-induced antibacterial activity Escherichia coli AG102 overexpressing AcrAB-TolC by p-iodonitrotetrazolium chloride colorimetric assay; type: functional, organism-based; in short: as §1
[18] = test system: Escherichia coli; test: Potentiation of tetracycline-induced antibacterial activity Escherichia coli transformed with plasmid carrying MG1655 deltaBC/pABM by p-iodonitrotetrazolium chloride colorimetric assay; type: functional
[19] = test system: Escherichia coli; test: Potentiation of tetracycline-induced antibacterial activity Escherichia coli transformed with plasmid carrying MG1655 deltaBC/pXYM by p-iodonitrotetrazolium chloride colorimetric assay; type: functional
[20] = test system: Escherichia coli K-12; test: Inhibition of AcrAB-TolC pump in Escherichia coli K-12 AG100 assessed as […] at 4 ug/ml after 60 mins by accumulation assay
In short: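 AG100 (wild-type K-12) or AG100A (ΔacrAB) grown in Luria broth at 37 °C and 200 rpm to OD600 1.0, PBS-washed, diluted to OD600 0.3. Cells given 2.5 μM H33342 with 22 mM glucose at 37 °C for ~30 min until stable, then compound (0.06–64 μg/mL) added. Fluorescence (Ex 350/Em 460) read for 60 min, background subtracted. Final 4 time points averaged; one-way ANOVA/Dunnett vs Hoechst-only; n = 8.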

[21] = test system: Escherichia coli K-12; test: Inhibition of AcrAB-TolC pump in Escherichia coli K-12 AG100 assessed as […] at 0.25 ug/ml after 60 mins by accumulation assay
In short: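 Cells grown in Luria broth at 37 °C, 200 rpm to OD600 1.0, washed twice in PBS and diluted in glucose-free PBS to OD600 0.3. Cells were given 2.5 μM H33342 with 22 mM glucose at 37 °C for ~30 min until stable, then compound added (0.06–64 μg/mL). Fluorescence (Ex 350/Em 460 nm) was read for 60 min, background subtracted, and the final 4 min averaged (n = 8).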

[22] = test system: Escherichia coli K-12; test: Inhibition of AcrAB-TolC pump in Escherichia coli K-12 AG100 assessed as increase in intracellular H33342 fluorescence at 64 ug/ml after 60 mins by efflux inhibition assay; type: cell-based; in short: as §3
[23] = test system: Escherichia coli K-12; test: Inhibition of AcrAB-TolC pump in Escherichia coli K-12 AG100 assessed as increase in intracellular H33342 fluorescence at 16 ug/ml after 60 mins by efflux inhibition assay; type: cell-based; in short: as §3
[24] = test system: Escherichia coli K-12; test: Inhibition of AcrAB-TolC pump in Escherichia coli K-12 AG100 assessed as increase in intracellular H33342 fluorescence at 1 ug/ml after 60 mins by efflux inhibition assay; type: cell-based; in short: as §3
[25] = test system: Escherichia coli; test: Potentiation of chloramphenicol-induced antibacterial activity Escherichia coli transformed with plasmid carrying MG1655 deltaBC/pABM by p-iodonitrotetrazolium chloride colorimetric assay; type: functional
[26] = test system: Escherichia coli; test: Potentiation of chloramphenicol-induced antibacterial activity Escherichia coli transformed with plasmid carrying MG1655 deltaBC/pXYM by p-iodonitrotetrazolium chloride colorimetric assay; type: functional

## O=C1NC(=O)C(Br)=C1Br
[1]
  MIC: 128 µg/mL (≈ 502 µM)
[2]
  MIC: 64 µg/mL
[3]
  MIC: 128 µg/mL
[4]
  IC50: 0.79 µg/mL (≈ 3.1 µM)
[5]
  inhibition: Dose-dependent effect
[6]
  MIC: 64 µg/mL
[7]
  MIC: 128 µg/mL
[8]
  MIC: 32 µg/mL
[9]
  MIC: inactive
[10]
  MIC: inactive
[11]
  MIC: 64 µg/mL
[12]
  MIC: 128 µg/mL
[13]
  fractional inhibitory concentration index (FICI): 0.5
[14]
  fractional inhibitory concentration index (FICI): 0.38
[15]
  fractional inhibitory concentration index (FICI): 0.27
[16]
  fractional inhibitory concentration index (FICI): 0.75
[17]
  fractional inhibitory concentration index (FICI): inactive
[18]
  fractional inhibitory concentration index (FICI): 1
[19]
  fractional inhibitory concentration index (FICI): 0.58
[20]
  RFU: 1130
[21]
  RFU: 796
[22]
  RFU: -68
[23]
  RFU: -34
[24]
  RFU: -247
[25]
  fractional inhibitory concentration index (FICI): 0.75
[26]
  fractional inhibitory concentration index (FICI): 0.19

From ChEMBL document CHEMBL3576792, “Enhancement of antibiotic activity against multidrug-resistant bacteria by the efflux pump inhibitor 3,4-dibromopyrrole-2,5-dione isolated from a Pseudoalteromonas sp” (J Nat Prod, 2015)
